Sampled rows, rich in hits. Any-hit rate of the full collection: about 3%.
AI-2 QS mod – Vibrio harveyi AI-2 quorum sensing modulation; Vibrio harveyi JMH597 AI-2 luminescence/OD600 ratio, 9 h; hits give low values; strain lacks LuxN and CqsS sensors; 0 = neutral-control median; activity change, % at 7.5 µM; actives 0.4% (n = 300,000); in the data active = activity change below about -75%, passing the limit was not always enough; inconclusive = no clear call, values can overlap the other calls;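 also: luminescence divided by OD600 gain over 9 h not by final OD600 alone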
NRP1-CendR mod – NRP-1/CendR interaction modulation | O14786 | FAM-RPARPAR peptide binding to NRP-1, fluorescence polarization | inhibition, % at 25 µM | actives 0.85% (n = 360,000) | AID 602438;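 active = inhibition or corrected inhibition above about 18%, plus a signal ratio from 0.5 to 1.5, limit read from the data, passing the limit was not always enough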
Target sequence (O14786 whole entry, looked up): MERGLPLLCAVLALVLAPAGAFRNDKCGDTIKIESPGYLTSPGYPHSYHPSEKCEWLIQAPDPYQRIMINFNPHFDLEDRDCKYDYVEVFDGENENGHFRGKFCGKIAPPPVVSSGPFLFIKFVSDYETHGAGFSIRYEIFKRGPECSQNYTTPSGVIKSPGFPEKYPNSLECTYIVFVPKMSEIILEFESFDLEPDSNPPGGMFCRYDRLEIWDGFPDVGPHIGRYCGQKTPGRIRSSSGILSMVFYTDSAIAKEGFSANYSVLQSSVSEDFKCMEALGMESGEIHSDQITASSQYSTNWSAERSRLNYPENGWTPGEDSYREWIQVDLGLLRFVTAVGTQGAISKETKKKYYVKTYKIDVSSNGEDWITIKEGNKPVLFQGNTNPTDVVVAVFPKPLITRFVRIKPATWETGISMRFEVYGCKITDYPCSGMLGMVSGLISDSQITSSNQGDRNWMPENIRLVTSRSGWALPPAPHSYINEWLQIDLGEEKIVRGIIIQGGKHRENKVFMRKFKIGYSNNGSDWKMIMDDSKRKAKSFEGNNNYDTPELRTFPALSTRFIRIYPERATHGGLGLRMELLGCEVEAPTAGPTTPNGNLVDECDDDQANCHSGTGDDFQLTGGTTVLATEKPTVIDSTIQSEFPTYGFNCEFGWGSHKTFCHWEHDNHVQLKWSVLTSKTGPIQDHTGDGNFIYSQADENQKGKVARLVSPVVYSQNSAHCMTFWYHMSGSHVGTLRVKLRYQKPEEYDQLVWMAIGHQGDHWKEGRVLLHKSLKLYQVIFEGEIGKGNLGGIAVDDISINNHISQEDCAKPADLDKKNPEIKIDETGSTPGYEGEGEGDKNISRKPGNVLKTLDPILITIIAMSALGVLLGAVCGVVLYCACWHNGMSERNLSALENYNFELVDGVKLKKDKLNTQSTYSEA
T cruzi repl – T. cruzi replication inhibition | T. cruzi beta-gal in NIH3T3, luminescence, 90 h | inhibition, % (no concentration beside the values) | actives 1.4% (n = 300,000) | AID 1885;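 active = mean inhibition across valid replicates above about 55%, limit read from the data; inconclusive = mean below that limit but half or more replicates reach it; inactive = mean below it, under half of replicates reach it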;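 also: signal also drops with host cell toxicity which is not excluded here; higher percent means less beta-gal luminescence so fewer parasites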
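Test system: β-gal T. cruzi (Tulahuen C4) inside NIH/3T3 cells / Quantity: 5,000 cells/well / Measured by: luminescence from GalScreen with 0.05% NP40, read after 60 min / Medium: DMEM plus 2% FBS / Measure: parasite load inhibition, % / Reagent: Tulahuen C4 trypomastigotes, 5000/well / Schedule: co-culture of at least 90 h after 3 h attachment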
HIF act – HIF pathway transcriptional activation; U2OS HRE-luciferase reporter, luminescence; normalized: DMSO 0%, desferrioxamine 100%; activation, % at 7.5 µM (by protocol); actives 0.32% (n = 300,000);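 active = mean activation of at least 10% of the iron chelator positive control signal, with at least half of replicates also reaching 10%; inconclusive = mean and replicate majority disagree about reaching 10%; inactive = mean and most replicates under 10%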
Yeast superoxide – lowers age-related superoxide in aged yeast cells; S. cerevisiae aged cells, superoxide DHE fluorescence; hits give low values; superoxide response (% of plate mean), % at 10 µM; actives 0.18% (n = 330,000); AID 2690;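 active = superoxide response under a set limit, about three screen SD below normal, cut at about 65% in these data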;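 also: yeast aged for seven days with compound at 30 °C before DHE staining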
V-ATPase pH – alters yeast V-ATPase proton transport. S. cerevisiae, pHLuorin cytosolic pH fluorescence. response, % at 10 µM. actives 0.37% (n = 350,000). AID 504577; in the data active = response mostly above about 7.3%, no sharp cut-off; inactive = mostly below about 5.4%; also: actives read high
JMH597 growth – retest: blocks Vibrio harveyi JMH597 growth | shares compounds with AI-2 QS mod | OD600 absorbance, 9 h; lacks LuxN and CqsS sensors | growth inhibition, % at 7.5 µM | actives 1% (n = 750) | AID 2726;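 active = every replicate shows growth inhibition above 50%; inconclusive = at least half, but not all, replicates pass that cutoff; inactive = fewer than half of replicates pass it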
BB721 lum counter – retest counter-screen: lowers luminescence of constitutive-QS Vibrio harveyi BB721. actives 95% (n = 750). 9 h. shares compounds with AI-2 QS mod. inhibition, % at 7.5 µM. AID 2727;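 active = inhibition above about 80% in every replicate, not just on average, limit read from the data; inconclusive = at least half of replicates past the limit, but not all; inactive = fewer than half of replicates past the limit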
BB721 growth – retest: inhibitors of Vibrio harveyi BB721 growth | shares compounds with AI-2 QS mod | OD600 absorbance, 9 h | growth inhibition, % at 7.5 µM | actives 3% (n = 750) | AID 2728;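 active = every replicate shows growth inhibition above 50%; inconclusive = at least half but not all replicates above 50% inhibition; inactive = under half of replicates above 50% inhibition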
JMH597 AI-2 mod – Vibrio harveyi AI-2 signaling luminescence modulation – JMH597 strain, confirmation | Vibrio harveyi JMH597 AI-2 quorum sensing luminescence, 9 h; luxN and CqsS knockout, AI-2 only | shares compounds with AI-2 QS mod | inhibition, % at 7.5 µM | AID 2736 | actives 97% (n = 750);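 active = every replicate shows more than 75% inhibition of signal versus neutral control wells; inconclusive = half to three quarters of replicates exceed 75% inhibition; inactive = fewer than half of replicates exceed 75% inhibition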
Numbers stand for hits; – = inactive; ? = inconclusive; · = not tested or not shown.

SMILES	AI-2 QS mod	NRP1-CendR mod	T cruzi repl	HIF act	Yeast superoxide	V-ATPase pH	JMH597 growth	BB721 lum counter	BB721 growth	JMH597 AI-2 mod
Cc1ccc(-c2ccc(/C=N/NC(N)=S)o2)cc1	-87	–	–	–	–	–	–	90	?	92
O=C(COC(=O)c1ccc(F)c(S(=O)(=O)N2CCOCC2)c1)NC1CCCCC1	·	–	·	·	–	–	·	·	·	·
O=C(CSc1nncs1)Nc1ccc(S(=O)(=O)N2CCCC2)cc1	-83	–	–	–	–	–	–	93	–	95
Cc1cc2oc(=O)cc(CN3CCOCC3)c2cc1C	–	–	–	–	–	–	·	·	·	·
Clc1ccc(-c2nnc3n2CCCC3)cc1Cl	–	–	–	–	–	–	·	·	·	·
CCOc1cccc2c1OC1(C)CC2NC(=O)N1c1cccc(C(=O)NCc2ccccn2)c1 (centres undefined)	-95	–	–	–	–	–	–	–	–	–
CCOc1ccccc1/C=C/c1onc(C)c1S(=O)(=O)N1CCC(C(=O)NC)CC1	–	–	–	–	–	–	·	·	·	·
O=C1CCCC(=O)N1c1ccc(Oc2ccc(Cl)cc2)cc1	-84	–	–	–	–	–	–	89	–	92
Cc1ccc2c(c1)CCCO[C@]21O[C@H](CCO)C[C@H](O)[C@H]1O	·	–	·	·	·	·	·	·	·	·
CC(=O)c1cccc(NC(=O)CSC(=O)c2ccccc2)c1	-87	–	–	30	–	–	–	95	–	97
COc1ccc(Cl)cc1S(=O)(=O)Nc1noc2ccccc12	–	–	–	–	–	–	·	·	·	·
O=C(Cc1ccc(Br)cc1)Nc1ccc(S(=O)(=O)N2CCCC2)cc1	-96	–	–	–	–	–	–	?	–	99
COc1ccc(S(=O)(=O)N(CCc2ccccc2)CC(=O)NC(C)C)cc1	–	–	–	–	–	–	·	·	·	·
COc1ccc(CNC(=O)Nc2cccc(C)c2)cc1	-92	–	–	–	–	–	–	97	–	98
O=C(Nc1ccc(S(=O)(=O)N2CCCC2)cc1)Nc1ccc(F)cc1F	-96	–	–	–	–	–	–	98	–	99
O=C(/C=C/c1ccccc1)N1c2ccccc2Sc2ccc(C(F)(F)F)cc21	–	–	–	–	–	–	·	·	·	·
CCC1Nc2ncnc(N3CCCCC3)c2N(Cc2ccc(OC)cc2)C1=O (centres undefined)	·	–	·	·	–	–	·	·	·	·
COc1ccc(CNC(=S)Nc2ccc(F)c(Cl)c2)cc1	-84	–	–	–	–	–	–	92	–	92
CCOC(=O)/C(=N\Nc1cccc(C(F)(F)F)c1)N(CCOC)CCOC	–	–	–	–	–	–	·	·	·	·
CC(=O)c1cccc(CN2CCCC(C(=O)c3ccc4c(c3)OCO4)C2)c1 (centres undefined)	–	–	–	–	–	–	·	·	·	·
CCc1cccc(N=c2c([N+](=O)[O-])nn(-c3ccc(Cl)cc3)n2O)c1	–	–	–	–	–	–	·	·	·	·
COc1cc(NS(=O)(=O)c2ccc(NC(=O)c3cccs3)cc2)nc(OC)n1	–	–	–	–	–	–	·	·	·	·
COc1ccc(Cc2nc(-c3ccccc3)no2)cc1	-93	–	–	–	–	–	–	98	–	98
Cc1cc(=O)oc2cc(OCC3CC(c4ccccc4)=NO3)ccc12 (centres undefined)	-86	–	–	–	–	–	–	95	–	96
Cc1ccccc1NC(=S)NCc1ccc2c(c1)cc(C)n2C	–	–	–	–	–	–	·	·	·	·
SMILES	AI-2 QS mod	NRP1-CendR mod	T cruzi repl	HIF act	Yeast superoxide	V-ATPase pH	JMH597 growth	BB721 lum counter	BB721 growth	JMH597 AI-2 mod
Cc1ccc(NC(=S)NCC2CCCO2)c(OC(F)F)c1 (centres undefined)	–	–	–	–	–	–	·	·	·	·
COc1ccc(NC(=O)N2CC(C)OC(C)C2)cc1OC (centres undefined)	–	–	–	–	–	–	·	·	·	·
COc1ccc(NC(=O)CN(c2ccc(OC)c(Cl)c2)S(=O)(=O)c2ccccc2)cc1	?	–	–	–	–	–	–	–	–	–
CCc1ccc(OCC(=O)O/N=C(\N)c2cccnc2)cc1	-92	–	–	–	–	–	–	95	–	96
CC1CCN(C(=O)c2cc(-c3ccc4c(c3)OCO4)on2)CC1	-90	–	–	–	–	–	–	96	–	97
O=C(NCC(c1ccco1)N1CCCCC1)c1cccc(S(=O)(=O)Nc2ccccc2Cl)c1 (centres undefined)	–	–	–	–	–	–	·	·	·	·
CC(=O)c1ccc(NC(=O)COC(=O)c2ccc(F)cc2F)cc1	-90	–	–	–	–	–	–	97	–	98
CC(=O)c1ccc(Oc2ccc(C(=O)c3ccc(C)c(C)c3)cc2[N+](=O)[O-])cc1	–	–	–	–	–	–	·	·	·	·
COc1ccc(-c2csc(NC3=NCCCCC3)n2)cc1	–	–	–	–	–	–	·	·	·	·
CCc1nn(CC(=O)Nc2ccc(Br)c(C)c2)c(=N)s1	-95	–	–	–	–	–	–	99	–	99
COc1ccc(OC)c(C2SCCN2S(C)(=O)=O)c1 (centres undefined)	–	–	–	–	–	–	·	·	·	·
O=S(=O)(c1ccccc1)c1ccc(NCc2ccco2)cc1	-94	–	–	–	–	–	–	–	–	98
O=C(CCl)Nc1ccc(N=Nc2ccccc2)cc1	-91	–	–	–	·	–	74	100	103	99
CC1CCN(C(=O)c2cc(-c3ccccc3O)on2)CC1	-84	–	–	–	–	–	–	95	–	96
O=C(Cc1ccccc1[N+](=O)[O-])Nc1ccc(S(=O)(=O)N2CCCC2)cc1	?	–	–	–	–	–	–	93	–	94
Oc1c(N=NC(=S)Nc2ccccc2F)c2ccccc2n1Cc1ccccc1	–	–	–	–	–	–	·	·	·	·
O=C(CN1C(=O)c2ccccc2C1=O)Nc1cccnc1	-82	–	–	–	–	–	–	93	–	94
COCC(C)n1c(SCc2nc(N)nc(Nc3ccccc3C)n2)nc2ccccc2c1=O (centres undefined)	–	–	–	–	–	–	·	·	·	·
CCOC(=O)c1c(NC(=O)Cc2ccccc2)sc2c1CCN(CC)C2	–	–	–	–	–	–	·	·	·	·
Cc1ccc(COC(=O)c2ccc3ccccc3n2)cc1	-91	–	–	–	–	–	–	98	–	99
Cc1cccc(-c2noc(CCc3ccccc3)n2)c1	-78	–	–	–	–	–	–	94	–	96
CCOC(=O)c1cccc(NC(=O)C(C)N2C(=O)c3ccccc3C2=O)c1 (centres undefined)	-95	–	–	–	–	–	–	99	–	99
